# Data reported in ChEMBL document CHEMBL1255469, “In vitro activity of a new isothiazoloquinolone, ACH-702, against Mycobacterium tuberculosis and other mycobacteria” (2010).
# Key:
# [1] = tested on: Mycobacterium tuberculosis; assay: Antimicrobial activity against isoniazid and rifampin-resistant Mycobacterium tuberculosis clinical isolates after 7 days by broth microdilution assay; assay type: functional; settings: 168 h
# Summary of the method: (§1)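 Alamar Blue broth microdilution in 7H9GC broth (Middlebrook 7H9 base, glycerol, Casitone, 10% OADC). Drug stock 1 mg/ml in 100% DMSO, diluted in broth to a final 0.03 to 8 μg/ml. M. tuberculosis H37Rv served as the susceptible-strain control. Isoniazid and rifampin resistance was assigned beforehand by the proportion method.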
# [2] = tested on: Mycobacterium tuberculosis; assay: Antimicrobial activity against isoniazid or rifampin-resistant Mycobacterium tuberculosis clinical isolates after 7 days by broth microdilution assay; assay type: functional; settings: 168 h; summary of the method: as §1
smiles,measurement,setting,value
COc1c(N2CC[C@@H](C(C)(C)N)C2)c(F)cc2c(=O)c3c(=O)[nH]sc3n(C3CC3)c12,MIC50,[1],0.06 µg/mL
same,MIC90,[1],0.12 µg/mL
same,MIC50,[2],0.12 µg/mL
same,MIC90,[2],0.12 µg/mL
